Shown are actives, neighbours in structure and some others; about 4.6% of the full set was active somewhere.
TAAR1 antag – human TAAR1 antagonism; CHO RD-HGA16 TAAR1, Fluo-8 calcium fluorescence, antagonist; inhibition, % at 3 µM; 360,000 tested, 1.5% active; AID 624466;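 active = inhibition above a per-plate cutoff, the mean inhibition of test compounds on that plate plus 3 SD, cut at about 49% in these data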
Target sequence (Q96RJ0 whole entry, looked up): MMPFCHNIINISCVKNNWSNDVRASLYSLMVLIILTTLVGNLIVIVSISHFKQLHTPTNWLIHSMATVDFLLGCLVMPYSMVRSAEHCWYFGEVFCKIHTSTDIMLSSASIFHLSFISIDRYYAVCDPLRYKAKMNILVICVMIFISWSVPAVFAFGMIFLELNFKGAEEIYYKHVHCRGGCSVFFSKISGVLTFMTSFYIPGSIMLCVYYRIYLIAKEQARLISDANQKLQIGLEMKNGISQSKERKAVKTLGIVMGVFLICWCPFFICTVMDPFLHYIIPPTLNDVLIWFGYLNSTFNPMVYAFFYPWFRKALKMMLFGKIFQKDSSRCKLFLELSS
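Test system – hTAAR1-expressing CHO RD-HGA16 cells, Gα16-coupled · Reagent – β-PEA at EC80 concentration, post-compound challenge · Compound dosing – 3 µM, single point · Timing – 140 s kinetic read after compound, 140 s after agonist · Detection – Fluo-8 intracellular calcium dye fluorescence, real-time kinetic reads · Control set – DMSO and EC80 PEA controls · Repeats – n of 1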
TAAR1 ag – agonists of human TAAR1. CHO RD-HGA16 TAAR1, Fluo-8 calcium fluorescence; vehicle wells 0%, saturating PEA agonist 100%. activation, % at 3 µM. 360,000 tested, 0.99% active. AID 624467;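 active = activation above the mean activation of all test compounds in the run plus 3 SD, cut at about 38% in these data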
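Repeats: no replicates (n 1) | Material: CHO-derived RD-HGA16 cells with stable Gα16 and human TAAR1 | Technique: Kinetic Fluo-8 calcium fluorescence | Schedule: 17-24 h seeding, 75 min 37 °C dye, 30 min RT | Evaluation: % activation from peak over basal fluorescence ratio, DMSO-to-PEA scaled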
OX1R antag-1 – blocks the human orexin 1 receptor | O43613 | OX1R-expressing cells, FRET antagonist read-out | inhibition, % at 6.6 µM | 330,000 tested, 1.8% active; in the data active = inhibition mostly above about 38%, no sharp cut-off; inactive = mostly below about 40%
CHO parental Ca – counter-screen for OX1R antagonists: effect in parental CHO cells | parental CHO-K1, ATP-induced calcium, Fluo-8 fluorescence | 330,000 tested, 0.63% active | inhibition, % at 5.6 µM;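 active = inhibition above that plate's mean sample inhibition plus 3 SD, cut at about 26% in these data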
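material = parental CHO cells | also added = ATP as calcium-mobilizing challenge | dosing = single point at 5.6 µM | detection = intracellular calcium via Fluo-8 no-wash fluorescent dye | read-out = % inhibition | benchmarks = low control ATP plus DMSO, high control DMSO only | repeats = one well per compound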
GPR7 antag – human neuropeptides B/W receptor 1 antagonism; P48145; GPR7-expressing cells, fluorescence antagonist assay; inhibition, % at 4.4 µM; 290,000 tested, 1.1% active; AID 1861; in the data active = inhibition above about 16%, passing the limit was not always enough;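 note: cells stimulated with the agonist NPW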
Target sequence (P48145 whole entry, looked up): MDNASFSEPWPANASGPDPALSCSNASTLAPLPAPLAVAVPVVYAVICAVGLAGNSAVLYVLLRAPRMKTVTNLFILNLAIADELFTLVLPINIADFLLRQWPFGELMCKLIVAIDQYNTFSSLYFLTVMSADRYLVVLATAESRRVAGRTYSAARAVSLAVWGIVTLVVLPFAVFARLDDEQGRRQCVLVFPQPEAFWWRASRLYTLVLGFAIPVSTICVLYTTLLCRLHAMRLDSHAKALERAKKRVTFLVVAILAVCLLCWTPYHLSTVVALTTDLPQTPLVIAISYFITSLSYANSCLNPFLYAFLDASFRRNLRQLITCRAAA
OX1R antag-2 – human HCRTR1 antagonism; CHO/OX1R cells, Fluo-8 calcium fluorescence, orexin A; inhibition, % at 5 µM; 330,000 tested, 0.43% active; AID 434989;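 active = inhibition above its plate's threshold, mean inhibition of all tested compounds on the plate plus 3 SD, cut at about 37% in these data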
OX1R Ca confirm – confirmation of human orexin 1 receptor antagonists. 1,100 tested, 38% active. AID 492963. shares compounds with OX1R antag-2. CHO/OX1R cells, orexin A calcium Fluo-8 fluorescence. inhibition, % at 5 µM; in the data active = inhibition above about 29%
CHO Ca triplic – counter-screen: parental CHO calcium response change, triplicate | AID 492965 | inhibition, % at 5.6 µM | 1,100 tested, 9.3% active | parental CHO-K1, ATP-induced calcium, Fluo-8 fluorescence | shares compounds with OX1R antag-2;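 active = inhibition above a per-plate limit, the mean inhibition of that plate's test compounds plus 3 SD, cut at about 25% in these data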
OX1R HTRF conf – OX1R (human) antagonism, HTRF confirmed. shares compounds with OX1R antag-1. OX1R-expressing cells, HTRF antagonist assay. inhibition, % at 6.6 µM. 1,800 tested, 49% active; in the data active = inhibition above about 55%;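 note: CHO cells expressing OX1R stimulated with orexin A at about EC80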
CHO-K1 HTRF – counter-screen for OX1R antagonists: effect in parental CHO-K1 cells; inhibition, % at 6.6 µM; shares compounds with OX1R antag-1; HTRF counterscreen; 1,800 tested, 48% active; AID 493232; in the data active = inhibition above about 17%
A number is an active result; i = inactive; nt = no result given.

SMILES	TAAR1 antag	TAAR1 ag	OX1R antag-1	CHO parental Ca	GPR7 antag	OX1R antag-2	OX1R Ca confirm	CHO Ca triplic	OX1R HTRF conf	CHO-K1 HTRF
COc1ccc(S(=O)(=O)Nc2ccc(S(=O)(=O)N3CCCCC3)cc2)cc1	i	i	i	i	i	i	i	i	nt	nt
Cc1ccc(C(=O)Nc2cccc(S(=O)(=O)N3CCCC3)c2)o1	i	i	i	i	nt	i	nt	nt	nt	nt
COc1cccc(C(=O)Nc2ccc(-c3nnc(-c4ccco4)o3)cc2)c1	i	i	77.2	i	i	i	33.9	i	71.3	19.6
Cc1ccnc(NC(=O)c2oc3ccccc3c2C)c1	i	i	95.5	i	nt	50.6	49.0	i	90.7	i
O=C(CN1C(=O)/C(=C\c2cccc(Br)c2)Oc2ccccc21)NCC1CCCO1 (centres undefined)	i	i	67.5	i	i	i	78.8	i	90.2	i
CCCOc1ccccc1C1CC(=O)NC2=C1C(=O)CCC2 (centres undefined)	i	i	i	i	i	i	nt	nt	nt	nt
Cc1cc(C)nc(NC(=O)CSc2nc3ccccc3s2)n1	i	i	97.9	i	i	43.1	42.3	i	82.4	i
CC(=O)c1ccc(NC(=S)Nc2ccc(Br)c(Cl)c2)cc1	i	i	i	i	i	i	nt	nt	nt	nt
COc1ccc(C2NC3=C(CCC3)C3(C#N)C4(N=C(N)C23C#N)OCCO4)cc1 (centres undefined)	i	i	i	i	i	i	i	i	nt	nt
COc1cccc(-c2cc3nc(-c4ccccc4)cc(N4CCC5(CC4)OCCO5)n3n2)c1	i	i	43.2	i	i	45.9	i	i	i	i
O=C(CSc1nnnn1-c1ccccc1)N1CCc2ccccc2C1	i	i	i	i	i	i	nt	nt	nt	nt
CC(C)(O)c1cc2ccc(C#Cc3ccsc3)cc2c(=O)o1	i	i	70.8	i	nt	59.7	36.4	i	82.5	i
COc1ccc(CCNc2cc(C)[nH]c(=O)c2)cc1OC	i	i	45	i	i	i	i	i	i	i
Cc1cccc(N(C(=O)c2snc(C(N)=O)c2N)C(C(=O)NC2CCCC2)c2ccncc2)c1 (centres undefined)	i	i	i	i	i	i	nt	nt	nt	nt
O=C(NC1CCCCC1)c1ccc2c(c1)OCO2	i	i	i	i	i	i	nt	nt	nt	nt
CCN(CC)c1ccc(/C=N/NC(=O)c2ccc(Br)o2)cc1	i	i	91.5	i	i	i	55.4	i	90.4	i
O=c1oc(CCCO)cc2ccc(C#Cc3ccsc3)cc12	i	i	41.5	i	nt	54.8	i	i	i	i
O=C(CCCN1C(=O)/C(=C\c2cccs2)SC1=S)Nc1ccccc1O	i	i	nt	nt	nt	nt	nt	nt	nt	nt
CCN1C(=O)C(CC(=O)Nc2ccc(OC)cc2)N(Cc2ccc(OC)c(OC)c2)C1=S (centres undefined)	i	i	i	i	i	i	nt	nt	nt	nt
COc1cc(C(=O)c2cc3c(cc2C)OCO3)cc(OC)c1OC	i	i	nt	nt	nt	nt	nt	nt	nt	nt
COc1ccccc1N(C)S(=O)(=O)c1ccc(Cl)c(C(=O)OCc2c(C)noc2C)c1	i	i	54	i	i	i	i	i	i	i
CCCc1ccc(S(=O)(=O)N/N=C(/C)c2ccc3c(c2)OCO3)cc1	i	i	nt	nt	i	nt	nt	nt	nt	nt
COc1ccc2oc(C(=O)Nc3nc4ccccc4[nH]3)c(C)c2c1	i	i	53.3	i	i	i	i	i	i	i
Cc1ccc(/C=C2/Sc3ccccc3N(CC(=O)NCC3CCCO3)C2=O)cc1 (centres undefined)	nt	nt	77.5	i	i	55.1	58.6	i	87.7	i
CC(=O)Nc1ccc(-c2nnc(SCC(=O)Nc3ccc4c(c3)oc3ccccc34)n2C)cc1	i	i	i	i	i	i	i	i	nt	nt
SMILES	TAAR1 antag	TAAR1 ag	OX1R antag-1	CHO parental Ca	GPR7 antag	OX1R antag-2	OX1R Ca confirm	CHO Ca triplic	OX1R HTRF conf	CHO-K1 HTRF
CC(=O)Nc1ccccc1OC(C)C(=O)NC(C)c1ccc(F)cc1 (centres undefined)	i	i	i	i	i	i	nt	nt	nt	nt
CNC(=O)c1[nH]cnc1C(=O)N[C@@H](C)C(=O)OCc1ccccc1	i	i	i	i	nt	i	nt	nt	nt	nt
O=C(Nc1cccc(-c2nc3ccccc3[nH]2)c1)c1ccco1	i	i	72.7	i	i	i	i	i	i	i
COC(=O)c1c(C)oc(C)c1S(=O)(=O)N1CCCC1	i	i	i	i	i	i	nt	nt	nt	nt
Cc1cccc(NC(=O)/C(C#N)=C\c2cn(CC(=O)O)c3ccccc23)c1	i	i	83	i	i	i	37	i	78	i
CC1CC(C)CN(C(=O)CNC(=O)c2sc3ccccc3c2Cl)C1 (centres undefined)	i	i	69.6	i	nt	54.6	i	i	83.1	i
COc1ccc(NC(=O)CSc2nc3sc(C)cc3c(=O)n2C)c(OC)c1	i	i	88.4	i	i	42.6	30.9	i	85.8	i
O=C(CN1C(=O)N/C(=C\c2ccccc2OCc2ccc(C(=O)O)cc2)C1=O)Nc1ccccc1F	i	i	i	i	i	i	nt	nt	nt	nt
Oc1ccc(C(=Nc2ccccc2)c2ccccc2)c(O)c1	i	i	nt	nt	nt	nt	nt	nt	nt	nt
CCN1C(=O)c2cccc3c(S(=O)(=O)NCCc4c[nH]c5ccccc45)ccc1c23	i	i	81	i	i	i	32	i	72	i
CC(NC(C)c1ccccc1Cl)C(=O)Nc1cccc(S(=O)(=O)N2CCCCC2)c1 (centres undefined)	i	i	88	i	nt	89	80	i	89	i
CCc1ccc(/C=C2/Sc3ccccc3N(CC(=O)NCC3CCCO3)C2=O)cc1 (centres undefined)	i	i	95.1	i	i	84.2	44.9	i	86.9	i
CC1=C(C(=O)OCc2ccc3c(c2)OCO3)C(c2cccc([N+](=O)[O-])c2)NC(=O)N1 (centres undefined)	i	i	i	i	i	i	i	i	nt	nt
O=C(COc1ccccc1)NC(=S)Nc1ccc2c3c(cccc13)CC2	i	i	i	i	i	i	nt	nt	nt	nt
CCCCS(=O)(=O)N1CCCc2nc(-c3ccccc3)ccc21	i	i	nt	nt	nt	nt	nt	nt	nt	nt
CC(=C/c1ccccc1)/C=C1/SC(N2CCOCC2)=NC1=O	i	i	108.1	i	i	84.8	79.6	i	101.2	i
COc1ccc(CCNC(=O)COc2ccc(-c3ccc(C)cc3)cc2)cc1OC	i	i	66	i	i	70	i	i	76	i
O=C(COC(=O)c1cc(-c2cccs2)nc2ccccc12)NC1CCS(=O)(=O)C1 (centres undefined)	i	i	84	i	i	42	33	i	84	i
